Screens as filed in PubChem.
The list is not random: actives were taken first. Their share in the collection is about 2.7%.
Env fusion inh – inhibitors of HIV Env-mediated cell fusion | HeLa-JRFL Env/CEM21 cell fusion, luciferase | inhibition, % at 12.3 µM | 360,000 tested, 1.1% active | AID 651610;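 active = mean replicate inhibition score of at least 50 and every replicate individually at or above 50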
S100A4 inh HTS – inhibitors of human S100A4 binding to myosin IIA peptide; P26447; S100A4/TAMRA-MyoIIA peptide fluorescence polarization; inhibition, % at 10.7 µM; 360,000 tested, 0.14% active;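 active = mean inhibition of at least 70% across replicates, with every replicate also reaching that level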
Target sequence (P26447 whole entry, looked up): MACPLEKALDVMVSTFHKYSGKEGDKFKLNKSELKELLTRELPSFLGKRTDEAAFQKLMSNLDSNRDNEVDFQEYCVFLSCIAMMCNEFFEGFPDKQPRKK
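Test system – S100A4 monomer (human) · Compound – single-point compound testing · Schedule – 5 min incubation before reading · Probe or stimulus – TAMRA-labelled myosin IIA heavy-chain peptide probe, 5 nM · Benchmarks – neutral control DMSO, positive control TFP · Medium – Calcium-containing HEPES buffer, pH 7.2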
FGF22 binding – shifts melting point of recombinant human FGF22; recombinant FGF22 thermal shift, SYPRO orange fluorescence; percent of sucrose octasulfate shift, DMSO zero; Q9HCT0; 340,000 tested, 1.5% active; AID 651658; activity (Tm shift, normalised), % at 9.99 µM;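 active = mean Tm shift, scaled 0 neutral to 100 positive control, at about 1.3% or above, every replicate too, limit read from the data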
Target sequence (Q9HCT0 whole entry, looked up): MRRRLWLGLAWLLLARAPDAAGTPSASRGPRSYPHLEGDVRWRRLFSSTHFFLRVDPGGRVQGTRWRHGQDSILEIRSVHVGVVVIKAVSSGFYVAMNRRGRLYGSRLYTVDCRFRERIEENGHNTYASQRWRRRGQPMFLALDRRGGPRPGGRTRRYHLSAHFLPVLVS
E-selectin induc – E-selectin induction on HUVECs; activation, % at 7.58 µM; HUVEC E-selectin immunofluorescence imaging; normalized: neutral wells 0, TNF-alpha wells 100; AID 686992; 260,000 tested, 0.37% active;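 active = mean E-selectin-positive cell signal at least 10% of the positive control, reached in at least 60% of replicates, without over 20% cell loss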
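System: HUVEC / Compound: single concentration / Signal: immunofluorescence imaging / Read-out: percent E-selectin-positive cells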
CFTR F508del cor – CFTR F508del correction in bronchial cells | activity (quench increase), % at 7.58 µM | CFBE cells, YFP halide quenching; stimulated with forskolin plus potentiator P3; % fluorescence drop versus neutral controls | 350,000 tested, 0.36% active;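 active = mean added fluorescence quench of at least 8% versus neutral control, with both replicates also reaching 8%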;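 also: cells transiently co-express mutant CFTR-F508del with the halide-sensitive YFP; corrector assay measuring rescue of mutant channel to the surface after 24 h compound exposure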
Hits are given with their value; 0 = inactive; ? = inconclusive; - = not tested or not shown; [ ] = another dose, or the depositor's remark.

SMILES	Env fusion inh	S100A4 inh HTS	FGF22 binding	E-selectin induc	CFTR F508del cor
Cc1noc(C)c1NC(=O)Nc1cccc2c1O[C@H](CN(C)C(=O)Nc1ccc(F)cc1)[C@@H](C)CN([C@H](C)CO)C2=O	0	-	-	0	0
COc1cccc(NC(=O)N[C@@H]2C=C[C@H](CC(=O)N3CCOCC3)O[C@H]2CO)c1	0	0	0	0	0
C[C@@H]1CCCCO[C@@H](CN(C)C(=O)Nc2cccc3ccccc23)[C@H](C)CN([C@H](C)CO)C(=O)c2cc(NS(=O)(=O)c3ccc(Cl)cc3)ccc2O1	0	0	2.1	-	0
Cc1ccc(CC(=O)NCc2cccnc2)cc1	0	0	44	-	0
COc1ccc(NC(=S)NC23CN4CN(CN(C4)C2)C3)c(OC)c1	0	0	44	-	0
CNC(=O)C[C@@H]1CC[C@@H]2[C@H](COc3ccc(NC(=O)c4cscn4)cc3C(=O)N2C)O1	0	-	0	0	0
CC(C)NC(=O)Nc1ccc2c(c1)C(=O)N([C@H](C)CO)C[C@H](C)[C@@H](CN(C)C(=O)CCC(F)(F)F)OCCCC[C@@H](C)O2	0	0	0	0	0
O=C(C[C@@H]1CC[C@@H](NC(=O)Nc2ccccc2)[C@@H](CO)O1)NCc1cccc(F)c1	0	0	0	0	0
Cc1noc(C)c1NC(=O)NCC[C@@H]1CC[C@@H](NC(=O)c2ccncc2)[C@@H](CO)O1	0	0	0	0	0
CC(Cl)c1cc(-c2ncc(C(F)(F)F)cc2Cl)no1 (configuration not stated)	0	0	44	-	0
O=C(NCC[C@H]1CC[C@H](NC(=O)C2CCC2)[C@H](CO)O1)Nc1ccc(Cl)cc1	0	0	0	0	0
CCOc1ccc(NCc2nnc(SCc3ccccc3Cl)n2-c2ccccc2)cc1	82.1	-	-	-	-
Cc1ccc(NC(=O)c2ccccc2NS(=O)(=O)c2ccc(Cl)s2)cc1	?	-	-	0	0
Cc1c(NS(=O)(=O)c2cc(C(=O)Nc3ccc(F)cc3Cl)ccc2Cl)c(=O)n(-c2ccccc2)n1C	0	0	0	0	0
COC(=O)C1C(OC)=CC(=O)C2CCCCC21 (configuration not stated)	57	0	0	0	0
O=C(C[C@H]1CC[C@@H](NC(=O)Nc2ccc(F)cc2)[C@@H](CO)O1)NCc1cccc(F)c1	0	0	0	0	0
CNc1ccc2ncc(-c3ccc(OC)c(OC)c3)n2n1	58	0	0	0	0
COc1ccc(S(=O)(=O)N(C)C[C@H]2Oc3ccc(NC(=O)CCCN(C)C)cc3C(=O)N([C@@H](C)CO)C[C@@H]2C)cc1	-	0	0	52.0	0
Cc1ccc(S(=O)(=O)N2CCN(C(=O)c3ccco3)CC2)cc1	0	0	0	-	0
N#C/C(=C/c1ccc(Sc2nc3ccccc3[nH]2)o1)c1cccc(F)c1	87	-	-	-	-
CO[C@@H]1CN(C)C(=O)c2ccc(NC(=O)C3CC3)cc2OC[C@H](C)N(Cc2nccs2)C[C@@H]1C	-	0	0	0	0
CC1=CC(C)(C)N2C(=O)C3(SCC(=O)N3c3ccc(F)cc3)c3cc(C)cc1c32 (configuration not stated)	72	-	-	-	-
O=C(C[C@H]1C[C@H]2c3cc(NC(=O)c4ccc5c(c4)OCO5)ccc3O[C@H]2[C@@H](CO)O1)NC1CCCC1	0	0	0	0	0
CC(=O)O[C@H]1C(=O)[C@@]2(C)[C@H]([C@H](OC(=O)c3ccccc3)[C@]3(O)C[C@H](OC(=O)[C@H](O)C(NC(=O)c4ccccc4)c4ccccc4)C(C)=C1C3(C)C)[C@]1(OC(C)=O)CO[C@@H]1C[C@@H]2O (some centres not stated)	-	0	0	0	11
COc1cccc(-c2cccc(-c3nc(C(=O)NCC(F)(F)F)cc4c3[C@H](CCO)N([S@@](=O)C(C)(C)C)C4)c2)c1	0	0	0	0	11
SMILES	Env fusion inh	S100A4 inh HTS	FGF22 binding	E-selectin induc	CFTR F508del cor
O=C(C[C@@H]1CC[C@H]2[C@@H](COC[C@H](O)CN2Cc2cccc(C(F)(F)F)c2)O1)NCc1ccc(Cl)cc1	68[16.7 µM]	0	0	0	0
O=C(NCC[C@@H]1CC[C@H](NC(=O)C2CCCCC2)[C@H](CO)O1)c1cc(Cl)cc(Cl)c1	0	0	0	0	0
Nc1cnn(C2OC(CO)C(O)C2O)c(=O)n1 (configuration not stated)	0	0	0	0	0
COc1cccc(NC(=S)/C(=C(\[O-])c2cc(C)n(-c3ccccc3F)c2C)[n+]2ccc(N(C)C)cc2)c1	0	0	43	-	0
Cn1c(=O)[nH]c(=O)c2c1nc(NCCCO)n2CCCc1ccccc1	-	0	0	-	0
COc1ccccc1CNC(=O)C(C)Oc1ccccc1 (configuration not stated)	0	0	0	0	0
CCOc1ccc(CN(C)CC(=O)Nc2cc(C)c(C)cc2[N+](=O)[O-])cc1	0	0	43	0	0
N#C/C(=C\c1ccc(Sc2ccccc2)o1)c1nc2ccccc2[nH]1	0	0	0	0	-
COc1ccc(C(=O)NC(C)Cc2c[nH]c3ccccc23)cc1 (configuration not stated)	0	0	43	0	0
Cc1noc(C)c1NC(=O)Nc1ccc2c(c1)C(=O)N([C@@H](C)CO)C[C@H](C)[C@H](CN(C)S(=O)(=O)c1cccs1)OCCCC[C@H](C)O2	69.9[16.7 µM]	0	0	0	0
c1ccc2c(c1)nc(N1CCCCCC1)c1ccccc12	0	0	0	0	0
O=C(C[C@@H]1C=C[C@@H](NC(=O)Nc2ccccc2F)[C@H](CO)O1)NCc1ccc(F)cc1	0	0	0	0	0
CC1Cc2ccccc2N1c1ncnc(N)c1[N+](=O)[O-] (configuration not stated)	65	0	0	-	0
COc1cc(OC)cc(C(=O)N[C@@H](CCSC)c2nc3ccccc3[nH]2)c1	0	0	43	0	0
O=C(CSc1nnc(NC(=O)c2ccco2)s1)Nc1cccc(F)c1	-	0	0	0	0
CCCC(=O)N1CC2(CCN(S(=O)(=O)CC)CC2)c2c(n(C)c3cc(OC)ccc23)[C@H]1CO	-	0	0	0	0
COc1ccc(/C=C2/SC(=S)N(Cc3ccccc3)C2=O)cc1O	0	0	0	0	0
c1coc(CNc2c3c(nc4ccccc24)CCC3)c1	75	-	-	-	-
Cc1ccc(-c2nn(-c3ccccc3)cc2C(=O)N2CCN(c3ccccn3)CC2)cc1	0	0	0	-	15
CS(=O)(=O)Nc1ccc2c(c1)[C@H]1C[C@@H](CC(=O)NCc3ccccc3F)O[C@@H](CO)[C@H]1O2	-	0	0	0	0
COc1ccc(/C=C/C2=NNC(=O)CC2)cc1	59.8	0	0	-	0
Cc1ccc2[nH]c3c(N4CCc5ccccc5C4)ncnc3c2c1	81	-	-	-	-
C[C@H](CO)N1C[C@H](C)[C@@H](CN(C)C)Oc2cc(-c3cncnc3)ccc2S1(=O)=O	0	0	0	0	0
